Data from paper PMC9260726 (ACS Infectious Diseases, 2022).

Columns and labels:
SARS-CoV-2 = conditions: COVID-19 patients; cited from earlier work
[1] = test system: SARS-CoV-1 S pseudotyped particles; assay type: cell-based
[2] = test system: VSV-G protein pseudotyped particles; assay type: cell-based, vesicular stomatitis virus
[3] = test system: SARS-CoV-2 S pseudotyped particles; assay type: cell-based
[4] = test system: human pneumocyte-like cells; assay: Pneumocyte-like cell MTT viability assay; assay type: cell-based; conditions: 10 μM, 48 h, uninfected
Method in brief: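 Human pneumocyte-like cells derived from H9 embryonic stem cells, used on day nine of differentiation. An uninfected duplicate set received the same drug concentrations as the antiviral set. After 48 h at 37 °C, viability was read by MTT assay. Viability was expressed as a percentage of the DMSO control, in triplicate.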

[5] = test system: SARS-CoV-2 BetaCoV/Germany/BavPat1/2020; assay type: cell-based
[6] = test system: ocular angiogenic disease models; conditions: 0.25 mg/kg; cited from earlier work
SARS-CoV-2 USA-WA1/2020 = assay type: cell-based
Vero CCL81 cells = conditions: 1 μM, 18 h
[7] = test system: SARS-CoV-2 BetaCoV/Germany/BavPat1/2020; assay type: cell-based; remark: listed apart in the source
SARS-CoV-2 dsRNA = assay type: cell-based
[8] = test system: SARS-CoV-2 BetaCoV/Germany/BavPat1/2020; assay: Time-of-addition assay in Vero CCL81, plaque assay; assay type: cell-based
ACE2 = ACE2 immunoblot analysis in Vero E6; assay type: cell-based, monkey; conditions: Vero E6, after 24 h
Vero E6 = conditions: Vero E6, conditions of the antiviral assay, 16 h
HeLa-hACE2 = conditions: HeLa-hACE2, conditions of the antiviral assay, 16 h
[9] = test system: SARS-CoV-2 nucleoprotein and spike protein; assay type: cell-based
[10] = test system: SARS-CoV-2 negative-stranded viral RNA; assay: In vitro transcribed viral RNA replication assay, negative-stranded RNA RT-qPCR; assay type: cell-based
[11] = test system: SARS-CoV-2 BetaCoV/Germany/BavPat1/2020; assay type: cell-based; conditions: effect only at 10 μM, less potent than Apra S4

CC(C)C(=O)OC[C@H]1O[C@@H](n2ccc(NO)nc2=O)[C@H](O)[C@@H]1O [molnupiravir]
reduction of the rate of hospitalizations and death (SARS-CoV-2): 30%

Cc1cccc(/C=N/Nc2cc(N3CCOCC3)nc(OCCc3ccccn3)n2)c1 [Apilimod, apilimod, reference compound]
viral entry of SARS-CoV-1 S pseudotyped particles (luciferase) [1]: inhibited viral entry | cytotoxic effect (WST-8) (Vero E6 cells): No cytotoxic effect was observed | VSV-G-mediated entry [2]: None of the compounds impacted | viral entry of SARS-CoV-2 S pseudotyped particles (luciferase) [3]: inhibited viral entry

CCC(CC)COC(=O)[C@H](C)N[P@](=O)(OC[C@H]1O[C@@](C#N)(c2ccc3c(N)ncnn23)[C@H](O)[C@@H]1O)Oc1ccccc1 [remdesivir, reference compound]
cytotoxicity in pneumocyte-like cells [4]: No cytotoxicity | SARS-CoV-2 multicycle growth [5]: less potent

CC[C@H](C)[C@H]1C(=O)N2CCC[C@H]2C(=O)O[C@H](C(C)(C)C)C[C@@H](C)C[C@H](O)[C@H](C)C2=N[C@@H](CCC(=O)N[C@@H](Cc3ccc(OC)cc3)C(=O)N(C)[C@@H](C)C(=O)N1C)CS2 [Apra S4, apratoxin S4]
cytotoxicity in pneumocyte-like cells [4]: No cytotoxicity | viral entry of SARS-CoV-1 S pseudotyped particles (luciferase) [1]: slightly enhanced infection | efficacy in ocular angiogenic disease models in vivo [6]: exquisite efficacy | toxicity in ocular angiogenic disease models in vivo [6]: without toxicity or histological abnormalities | viral replication in human pneumocyte-like cells (SARS-CoV-2 USA-WA1/2020): significantly decreased viral replication | cytotoxic effects (CellTiter-Glo) (Vero CCL81 cells): not due to cytotoxic effects | reduction in infectious virus titers in the supernatant [7]: more than 100 fold | dsRNA intermediates in infected cells (SARS-CoV-2 dsRNA): strongly reduced | antiviral activity by time of addition [8]: did not lose its antiviral activity even if added 2 h after infection | concentration giving decreased ACE2 protein levels (ACE2): ≥ 1 µM | cytotoxicity (Vero E6): Cytotoxicity was not observed | cytotoxic effect (WST-8) (Vero E6 cells): No cytotoxic effect was observed | cytotoxicity (HeLa-hACE2): Cytotoxicity was not observed | VSV-G-mediated entry [2]: None of the compounds impacted | nucleoprotein signal intensity in infected cells [9]: increased | number of infected cells (N or S positive) [9]: significantly reduced number of infected cells | spike protein staining intensity in infected cells [9]: significantly reduced | viral protein expression at the cell surface (nucleoprotein and spike) [9]: inhibitory effect of Apra S4 was even more pronounced | SARS-CoV-2 multicycle growth [5]: strongly reduced | virus titers ([5]; […], below limit of detection): < 100 PFU/mL | viral entry of SARS-CoV-2 S pseudotyped particles (luciferase) [3]: slightly enhanced infection | negative-strand viral RNA [10]: reduced the negative-strand RNA

CC1(C)C(N(O)C(=O)Nc2ccc(Cl)cc2)N(c2ccc(Cl)cc2)C(=O)N1CC(=O)N/N=C/C=C/c1ccc([N+](=O)[O-])o1 (stereo not drawn) [Eeyarestatin I, eeyarestatin I]
SARS-CoV-2 growth [11]: inhibited SARS-CoV-2 in a dose-dependent manner
